Assay results as given in ChEMBL document CHEMBL1153278, “Discovery of novel non-peptidic beta-alanine piperazine amide derivatives and their optimization to achiral, easily accessible, potent and selective somatostatin sst1 receptor antagonists” (Bioorg Med Chem Lett, 2009).

How the values were obtained:
[1] = biological target: Somatostatin receptor type 1 (Rattus norvegicus, UniProt P28646); test: Binding affinity to rat sst1 receptor
Procedure, shortened: (§1)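 Receptor binding run on rat sst1 and sst2 and on human sst1–sst5; affinities given as pKd, mean ± SEM of 3–6 experiments.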

[2] = biological target: Somatostatin receptor type 2 (Rattus norvegicus, UniProt P30680); test: Binding affinity to rat sst2 receptor; procedure, shortened: as §1
Rattus norvegicus = organism: Rattus norvegicus; test: Selectivity for rat sst1 receptor over rat sst2 receptor
[3] = biological target: T1, Somatostatin receptor type 1 (Homo sapiens, UniProt P30872); test: Binding affinity to human sst1 receptor; procedure, shortened: as §1
[4] = biological target: Somatostatin receptor type 2 (Homo sapiens, UniProt P30874); test: Binding affinity to human sst2 receptor; procedure, shortened: as §1
[5] = biological target: Somatostatin receptor type 3 (Homo sapiens, UniProt P32745); test: Binding affinity to human sst3 receptor; procedure, shortened: as §1
[6] = biological target: Somatostatin receptor type 4 (Homo sapiens, UniProt P31391); test: Binding affinity to human sst4 receptor; procedure, shortened: as §1
D(4) dopamine receptor = biological target: T2, D(4) dopamine receptor (Homo sapiens, UniProt P21917); test: Binding affinity to dopamine D4 receptor
T2 sequence (P21917 whole entry): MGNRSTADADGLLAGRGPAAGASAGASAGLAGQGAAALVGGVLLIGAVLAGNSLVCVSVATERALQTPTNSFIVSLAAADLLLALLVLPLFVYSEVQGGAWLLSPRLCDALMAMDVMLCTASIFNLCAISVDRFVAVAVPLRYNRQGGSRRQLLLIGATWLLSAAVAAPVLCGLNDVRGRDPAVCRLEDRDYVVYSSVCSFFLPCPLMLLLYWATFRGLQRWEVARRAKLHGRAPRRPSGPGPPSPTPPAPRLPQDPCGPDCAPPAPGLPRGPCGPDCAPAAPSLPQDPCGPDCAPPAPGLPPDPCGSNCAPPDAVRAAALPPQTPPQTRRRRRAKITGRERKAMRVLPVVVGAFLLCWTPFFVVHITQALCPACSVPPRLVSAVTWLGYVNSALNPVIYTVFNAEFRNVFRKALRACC

D(2) dopamine receptor = D(2) dopamine receptor (Homo sapiens, UniProt P14416); test: Binding affinity to dopamine D2 receptor
[7] = biological target: Somatostatin receptor type 1 (Rattus norvegicus) (UniProt P28646); test: Antagonist activity at rat sst1 receptor assessed as inhibition of forskolin-stimulated cAMP accumulation by luciferase assay; format: functional
[8] = biological target: T1, Somatostatin receptor type 1; test: Antagonist activity at human sst1 receptor assessed as inhibition of forskolin-stimulated cAMP accumulation by luciferase assay; format: functional
[9] = Binding affinity to adrenergic alpha1 receptor
[10] = Oral bioavailability in mouse at 30 umol/kg; format: ADME, organism-based; conditions: in vivo
Procedure, shortened: (§2)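 Mice dosed by the intravenous and the oral route; drug levels followed in both plasma and brain; apparent terminal half-life taken from plasma; oral bioavailability estimated.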

[11] = Ratio of drug level in brain to plasma in mouse at 10 umol/kg, iv and 30 umol/kg, po; format: ADME, organism-based
Procedure, shortened: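 Pharmacokinetic study in mice given a single intravenous dose or an oral dose. Drug concentrations were measured in plasma and brain over time after each route. The brain/plasma concentration ratio was derived for each route.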

[12] = Tmax in mouse at 10 umol/kg, iv and 30 umol/kg, po; format: ADME, organism-based; conditions: in vivo; procedure, shortened: as §2
[13] = Apparent terminal half life in mouse plasma at 10 umol/kg, iv and 30 umol/kg, po; format: ADME, organism-based; conditions: read-out: beta t1/2 (converted); procedure, shortened: as §2
Cytochrome P450 1A2 = biological target: T3, Cytochrome P450 1A2 (Homo sapiens, UniProt P05177); test: Inhibition of human CYP1A2 by microplate-based direct fluorometric assay; format: ADME
T3 sequence (P05177 whole entry): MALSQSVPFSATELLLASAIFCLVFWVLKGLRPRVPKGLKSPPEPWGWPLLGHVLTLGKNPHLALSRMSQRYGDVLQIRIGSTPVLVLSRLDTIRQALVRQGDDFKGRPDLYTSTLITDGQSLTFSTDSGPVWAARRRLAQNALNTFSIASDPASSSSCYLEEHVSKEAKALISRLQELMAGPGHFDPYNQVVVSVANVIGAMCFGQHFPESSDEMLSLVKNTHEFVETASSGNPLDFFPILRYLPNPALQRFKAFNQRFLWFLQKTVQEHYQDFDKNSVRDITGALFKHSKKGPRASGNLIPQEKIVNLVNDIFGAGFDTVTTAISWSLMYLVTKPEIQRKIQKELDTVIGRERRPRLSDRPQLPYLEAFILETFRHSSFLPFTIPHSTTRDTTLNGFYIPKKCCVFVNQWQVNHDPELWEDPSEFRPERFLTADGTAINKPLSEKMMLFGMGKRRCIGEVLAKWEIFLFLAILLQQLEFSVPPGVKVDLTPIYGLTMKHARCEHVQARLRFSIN

Cytochrome P450 3A4 = Cytochrome P450 3A4 (Homo sapiens, UniProt P08684); test: Inhibition of human CYP3A4 by microplate-based direct fluorometric assay; format: ADME
Cytochrome P450 2C19 = Cytochrome P450 2C19 (Homo sapiens, UniProt P33261); test: Inhibition of human CYP2C19 by microplate-based direct fluorometric assay; format: ADME
Cytochrome P450 2D6 = Cytochrome P450 2D6 (Homo sapiens, UniProt P10635); test: Inhibition of human CYP2D6 by microplate-based direct fluorometric assay; format: ADME
V79 = test: Genotoxicity in Chinese hamster V79 cells by micronucleus test; format: toxicity, cell-based, Cricetulus griseus
[14] = biological target: Somatostatin receptor type 5 (Homo sapiens, UniProt P35346); test: Binding affinity to human sst5 receptor; procedure, shortened: as §1
Sequence of Somatostatin receptor type 5 (P35346 whole entry): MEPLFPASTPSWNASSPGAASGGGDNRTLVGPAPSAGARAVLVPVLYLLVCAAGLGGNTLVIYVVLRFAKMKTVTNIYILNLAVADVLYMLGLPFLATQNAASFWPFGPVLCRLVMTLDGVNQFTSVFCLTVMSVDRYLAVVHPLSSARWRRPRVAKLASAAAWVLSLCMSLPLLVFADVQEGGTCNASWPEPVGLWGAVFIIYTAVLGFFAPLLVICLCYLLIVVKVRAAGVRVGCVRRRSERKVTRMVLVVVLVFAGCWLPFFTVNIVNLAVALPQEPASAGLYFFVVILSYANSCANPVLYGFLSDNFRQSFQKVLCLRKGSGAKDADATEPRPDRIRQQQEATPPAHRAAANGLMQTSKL

Sequence of Somatostatin receptor type 1 (Rattus norvegicus, UniProt P28646) (P28646 whole entry): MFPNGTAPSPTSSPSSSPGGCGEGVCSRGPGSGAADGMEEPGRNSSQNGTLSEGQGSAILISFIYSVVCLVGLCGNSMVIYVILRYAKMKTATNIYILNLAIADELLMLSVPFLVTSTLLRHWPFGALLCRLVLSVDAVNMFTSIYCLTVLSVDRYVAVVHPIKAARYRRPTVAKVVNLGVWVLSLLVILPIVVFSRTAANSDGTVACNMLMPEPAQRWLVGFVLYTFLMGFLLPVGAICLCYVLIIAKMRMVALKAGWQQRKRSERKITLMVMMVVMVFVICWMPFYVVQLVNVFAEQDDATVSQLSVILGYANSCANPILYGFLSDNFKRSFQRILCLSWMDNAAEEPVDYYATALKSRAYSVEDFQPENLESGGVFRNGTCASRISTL
Sequence of Somatostatin receptor type 2 (Rattus norvegicus, UniProt P30680) (P30680 whole entry): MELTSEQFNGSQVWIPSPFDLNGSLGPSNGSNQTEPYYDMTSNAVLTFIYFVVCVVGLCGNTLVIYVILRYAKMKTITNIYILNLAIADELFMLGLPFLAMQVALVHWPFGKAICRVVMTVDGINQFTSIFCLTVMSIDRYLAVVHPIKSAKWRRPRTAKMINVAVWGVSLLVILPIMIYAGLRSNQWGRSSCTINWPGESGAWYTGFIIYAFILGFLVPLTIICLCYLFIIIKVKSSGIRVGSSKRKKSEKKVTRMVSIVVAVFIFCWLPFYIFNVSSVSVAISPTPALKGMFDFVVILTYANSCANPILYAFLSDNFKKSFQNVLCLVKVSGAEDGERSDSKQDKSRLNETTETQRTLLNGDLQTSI
Sequence of Somatostatin receptor type 2 (Homo sapiens, UniProt P30874) (P30874 whole entry): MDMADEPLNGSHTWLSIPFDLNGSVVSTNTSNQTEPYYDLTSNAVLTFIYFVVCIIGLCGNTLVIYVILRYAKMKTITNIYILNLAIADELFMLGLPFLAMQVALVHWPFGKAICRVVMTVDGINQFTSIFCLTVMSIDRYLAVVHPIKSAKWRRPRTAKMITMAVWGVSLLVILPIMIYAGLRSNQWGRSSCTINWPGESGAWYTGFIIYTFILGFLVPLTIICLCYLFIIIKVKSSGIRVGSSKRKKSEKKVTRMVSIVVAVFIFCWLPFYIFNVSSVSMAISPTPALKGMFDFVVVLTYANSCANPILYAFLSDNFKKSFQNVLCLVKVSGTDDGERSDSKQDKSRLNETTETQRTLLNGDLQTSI
T1 sequence (P30872 whole entry): as the sequence (P28646 whole entry) above, with P8S, T11S, S16P, G20S, V25G, C26G, S32A, S45A, A385T, S389T counted along it
Sequence of Somatostatin receptor type 3 (P32745 whole entry): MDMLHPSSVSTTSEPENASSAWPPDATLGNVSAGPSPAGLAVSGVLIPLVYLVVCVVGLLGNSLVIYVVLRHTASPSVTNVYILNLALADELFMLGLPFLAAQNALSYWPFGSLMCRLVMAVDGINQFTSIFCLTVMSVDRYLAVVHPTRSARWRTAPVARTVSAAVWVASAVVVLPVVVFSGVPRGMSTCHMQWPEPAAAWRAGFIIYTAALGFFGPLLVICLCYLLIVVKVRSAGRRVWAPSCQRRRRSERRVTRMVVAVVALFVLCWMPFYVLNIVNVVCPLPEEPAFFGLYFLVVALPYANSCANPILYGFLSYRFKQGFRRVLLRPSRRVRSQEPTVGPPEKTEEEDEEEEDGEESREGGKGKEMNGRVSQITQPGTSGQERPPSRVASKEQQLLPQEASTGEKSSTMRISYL
Sequence of Somatostatin receptor type 4 (P31391 whole entry): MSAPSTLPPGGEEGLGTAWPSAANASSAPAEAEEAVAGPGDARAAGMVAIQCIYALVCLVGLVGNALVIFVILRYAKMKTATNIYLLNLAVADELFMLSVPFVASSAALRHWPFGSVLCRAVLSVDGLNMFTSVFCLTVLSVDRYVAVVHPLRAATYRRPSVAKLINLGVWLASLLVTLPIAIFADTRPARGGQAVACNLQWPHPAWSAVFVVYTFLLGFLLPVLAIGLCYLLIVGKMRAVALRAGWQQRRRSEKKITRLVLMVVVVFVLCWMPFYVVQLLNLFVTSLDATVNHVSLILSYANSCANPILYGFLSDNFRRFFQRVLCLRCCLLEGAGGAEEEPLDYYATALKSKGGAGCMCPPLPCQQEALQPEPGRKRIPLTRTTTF
Sequence of Somatostatin receptor type 1 (Rattus norvegicus) (P28646 whole entry): as the sequence (P28646 whole entry) above
Sequence of Cytochrome P450 2C19 (P33261 whole entry): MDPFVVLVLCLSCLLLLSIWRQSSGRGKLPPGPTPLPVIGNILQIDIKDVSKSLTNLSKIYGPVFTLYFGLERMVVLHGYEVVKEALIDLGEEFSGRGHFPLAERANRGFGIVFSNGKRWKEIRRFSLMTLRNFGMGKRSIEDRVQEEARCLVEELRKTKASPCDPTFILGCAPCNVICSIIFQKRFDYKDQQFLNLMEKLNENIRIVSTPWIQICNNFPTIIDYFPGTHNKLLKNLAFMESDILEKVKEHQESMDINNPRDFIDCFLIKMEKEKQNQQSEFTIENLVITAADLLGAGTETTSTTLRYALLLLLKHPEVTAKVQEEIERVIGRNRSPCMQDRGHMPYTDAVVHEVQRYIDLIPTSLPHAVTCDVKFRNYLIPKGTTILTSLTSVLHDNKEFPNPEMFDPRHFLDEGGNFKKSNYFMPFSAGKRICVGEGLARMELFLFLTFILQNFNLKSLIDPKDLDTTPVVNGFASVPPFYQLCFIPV
Sequence of Cytochrome P450 3A4 (P08684 whole entry): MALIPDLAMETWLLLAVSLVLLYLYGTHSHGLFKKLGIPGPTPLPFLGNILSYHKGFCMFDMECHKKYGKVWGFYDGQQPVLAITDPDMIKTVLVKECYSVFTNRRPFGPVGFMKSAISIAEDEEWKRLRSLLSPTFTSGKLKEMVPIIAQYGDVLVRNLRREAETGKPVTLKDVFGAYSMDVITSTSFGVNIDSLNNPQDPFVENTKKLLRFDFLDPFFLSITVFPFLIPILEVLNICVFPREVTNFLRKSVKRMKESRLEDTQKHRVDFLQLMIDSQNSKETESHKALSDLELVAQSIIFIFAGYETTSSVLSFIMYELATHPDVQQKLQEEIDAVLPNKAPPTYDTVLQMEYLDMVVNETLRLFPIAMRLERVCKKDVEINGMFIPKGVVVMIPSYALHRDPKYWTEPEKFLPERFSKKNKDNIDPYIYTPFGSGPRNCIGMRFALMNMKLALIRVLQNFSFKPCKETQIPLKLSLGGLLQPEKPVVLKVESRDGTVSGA
Sequence of Cytochrome P450 2D6 (P10635 whole entry): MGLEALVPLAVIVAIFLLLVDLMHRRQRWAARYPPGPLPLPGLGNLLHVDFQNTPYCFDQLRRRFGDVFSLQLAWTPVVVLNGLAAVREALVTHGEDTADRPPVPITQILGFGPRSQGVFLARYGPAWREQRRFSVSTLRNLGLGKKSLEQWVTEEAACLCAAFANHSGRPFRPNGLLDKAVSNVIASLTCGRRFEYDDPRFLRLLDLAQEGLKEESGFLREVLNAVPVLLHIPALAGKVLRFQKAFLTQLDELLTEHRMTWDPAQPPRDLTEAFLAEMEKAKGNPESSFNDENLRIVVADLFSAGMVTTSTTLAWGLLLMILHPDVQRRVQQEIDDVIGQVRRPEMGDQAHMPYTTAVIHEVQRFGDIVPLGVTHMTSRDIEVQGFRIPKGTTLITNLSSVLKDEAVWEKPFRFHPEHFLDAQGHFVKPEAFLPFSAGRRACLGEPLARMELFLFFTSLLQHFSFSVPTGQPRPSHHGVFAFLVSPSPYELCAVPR
Sequence of D(2) dopamine receptor (P14416 whole entry): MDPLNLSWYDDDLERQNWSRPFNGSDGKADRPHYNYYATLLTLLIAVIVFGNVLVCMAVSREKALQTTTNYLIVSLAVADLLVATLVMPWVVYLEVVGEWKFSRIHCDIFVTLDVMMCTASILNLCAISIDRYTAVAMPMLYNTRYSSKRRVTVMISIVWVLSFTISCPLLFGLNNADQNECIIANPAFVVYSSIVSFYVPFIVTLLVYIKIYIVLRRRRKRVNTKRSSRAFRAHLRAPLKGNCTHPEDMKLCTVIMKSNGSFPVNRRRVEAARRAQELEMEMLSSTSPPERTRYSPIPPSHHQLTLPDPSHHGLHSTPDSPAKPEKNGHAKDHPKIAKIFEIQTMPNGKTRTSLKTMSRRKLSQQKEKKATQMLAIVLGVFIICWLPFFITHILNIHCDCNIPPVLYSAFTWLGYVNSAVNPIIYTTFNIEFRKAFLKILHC

| SMILES | Kd [1] | Kd [2] | further results |
| --- | --- | --- | --- |
| CN(CCC(=O)N1CCN(c2ccc3c(c2)OCO3)CC1)CCC1c2ccccc2-c2ccccc21 | 4.57 nM |  |  |
| CN(CCC(=O)N1CCN(c2ccc([N+](=O)[O-])cc2)CC1)CCC1c2ccccc2Sc2ccccc21 | 12.6 nM | 6030 nM |  |
| CN(CCC(=O)N1CCN(c2ccc3nonc3c2)CC1)CCC1c2ccccc2-c2ccccc21 | 0.741 nM | 4170 nM | fold change (FC) (Rattus norvegicus): > 10000; Kd [3]: 2.63 nM; Kd [4]: 4170 nM; Kd [5]: 1200 nM; Kd [6]: 1150 nM |
| O=C(CCN(CCC1c2ccccc2-c2ccccc21)CC1CC1)N1CCN(c2ccc([N+](=O)[O-])cc2)CC1 | 45.7 nM | 6920 nM |  |
| CC(C)N(CCC(=O)N1CCN(c2ccc([N+](=O)[O-])cc2)CC1)CCC1c2ccccc2-c2ccccc21 | 4.68 nM | 912 nM |  |
| CN(CCC(=O)N1CCN(c2ccccc2Cl)CC1)CCC1c2ccccc2-c2ccccc21 | 24 nM |  |  |
| CN(CCC(=O)N1CCN(c2ccc(F)c(F)c2)CC1)CCC1c2ccccc2-c2ccccc21.Cl | 0.575 nM | 19500 nM | Kd (D(4) dopamine receptor): 126 nM; Kd (D(2) dopamine receptor): 776 nM; fold change (FC) (Rattus norvegicus): > 10000; Kd [3]: 5.37 nM; Kd [4]: 12300 nM; Kd [5]: 2690 nM; Kd [6]: 2400 nM; pKb [7]: 8.55; pKb [8]: 8.46; pKd [9]: 6.53; bioavailability [10]: 7%; Kp [11]: > 1; Tmax [12]: 1 h; half-life [13]: 6 h; IC50 (Cytochrome P450 1A2): > 10000 nM; IC50 (Cytochrome P450 3A4): > 10000 nM; IC50 (Cytochrome P450 2C19): > 10000 nM; IC50 (Cytochrome P450 2D6): 1300 nM; Activity (V79): Non-toxic |
| CN(CCC(=O)N1CCN(c2ccncc2)CC1)CCC1c2ccccc2-c2ccccc21 | 21.4 nM |  |  |
| CN(CCC(=O)N1CCN(c2ccc([N+](=O)[O-])cc2)CC1)CCC1c2ccccc2Cc2ccccc21 | 29.5 nM | 18600 nM |  |
| CN(CCC(=O)N1CCN(c2ccc([N+](=O)[O-])cc2)CC1)CCC1c2ccccc2Oc2ccccc21 | 0.891 nM | 6760 nM | fold change (FC) (Rattus norvegicus): > 1000 |
| CN(CCC(=O)N1CCN(c2ccc3nonc3c2)CC1)CCC1c2ccccc2Oc2ccccc21 | 0.324 nM | 8130 nM | fold change (FC) (Rattus norvegicus): > 10000; Kd [3]: 2.14 nM; Kd [5]: 1620 nM; Kd [6]: 1450 nM |
| CN(CCC(=O)N1CCN(c2ccc(F)cc2F)CC1)CCC1c2ccccc2-c2ccccc21 | 3.31 nM |  |  |
| CN(CCC(=O)N1CCN(c2ccc(F)c(F)c2)CC1)CCC1c2ccccc2Oc2ccccc21 | 0.776 nM | 6460 nM | Kd (D(4) dopamine receptor): 490 nM; Kd (D(2) dopamine receptor): 490 nM; fold change (FC) (Rattus norvegicus): > 10000; Kd [3]: 1.62 nM; Kd [4]: 6920 nM; Kd [5]: 2820 nM; Kd [6]: 3390 nM; Kd [14]: 14500 nM; pKb [7]: 7.93; pKb [8]: 8.13; pKd [9]: 6.55; bioavailability [10]: 19%; Kp [11]: > 1; Tmax [12]: 1 h; half-life [13]: 11 h; IC50 (Cytochrome P450 1A2): > 10000 nM; IC50 (Cytochrome P450 3A4): > 10000 nM; IC50 (Cytochrome P450 2C19): > 10000 nM; IC50 (Cytochrome P450 2D6): < 1000 nM; Activity (V79): Non-toxic |
| Cc1cccc(C)c1N1CCN(C(=O)CCN(C)CCC2c3ccccc3-c3ccccc32)CC1 | > 1000 nM |  |  |
| CN(CCC(=O)N1CCN(c2ccc3nccn3n2)CC1)CCC1c2ccccc2-c2ccccc21 | 1.1 nM |  |  |
| CN(CCC(=O)N1CCN(c2ccc([N+](=O)[O-])cc2)CC1)CCc1ccc2ccccc2c1 | 275 nM | 16600 nM |  |
| CN(CCC(=O)N1CCN(c2ccc([N+](=O)[O-])cc2)CC1)CCc1cccc2ccccc12 | 77.6 nM | 8710 nM |  |

| SMILES | Kd [1] | Kd [2] | further results |
| --- | --- | --- | --- |
| CN(CCC(=O)N1CCN(c2ccccc2C#N)CC1)CCC1c2ccccc2-c2ccccc21 | 4.57 nM |  |  |
| CN(CCC(=O)N1CCN(c2ccc(C(F)(F)F)cc2)CC1)CCC1c2ccccc2-c2ccccc21 | 31.6 nM |  |  |
| CN(CCC(=O)N1CCN(c2ccc([N+](=O)[O-])cc2)CC1)CCC1c2ccccc2CCc2ccccc21 | 18.2 nM | 3470 nM | fold change (FC) (Rattus norvegicus): > 100 |
| CN(CCC(=O)N1CCN(c2cccc(=O)n2C)CC1)CCC1c2ccccc2-c2ccccc21 | 2.14 nM |  |  |
| C=CCN(CCC(=O)N1CCN(c2ccc([N+](=O)[O-])cc2)CC1)CCC1c2ccccc2-c2ccccc21 | 7.08 nM | 4070 nM |  |
| CCN(CCC(=O)N1CCN(c2ccc([N+](=O)[O-])cc2)CC1)CCC1c2ccccc2-c2ccccc21 | 0.955 nM | 1820 nM |  |
| CN(CCC(=O)N1CCN(c2ccc(Cl)cc2)CC1)CCC1c2ccccc2-c2ccccc21 | 1.7 nM |  |  |
| CN(CCC(=O)N1CCN(c2cccc(F)c2)CC1)CCC1c2ccccc2-c2ccccc21 | 3.63 nM |  |  |
| CN(CCC(=O)N1CCN(c2cccc(Cl)c2)CC1)CCC1c2ccccc2-c2ccccc21 | 17.8 nM |  |  |
| CN(CCC(=O)N1CCN(c2cccc(C(F)(F)F)c2)CC1)CCC1c2ccccc2-c2ccccc21 | 61.7 nM |  |  |
| CN(CCC(=O)N1CCN(c2ccc([N+](=O)[O-])cc2)CC1)CCn1c2ccccc2c2ccccc21 | 331 nM | 14500 nM |  |
| CN(CCC(=O)N1CCN(c2ccc(=O)n(C)n2)CC1)CCC1c2ccccc2-c2ccccc21 | 6.61 nM |  |  |
| CN(CCC(=O)N1CCN(c2ccc(Cl)c(Cl)c2)CC1)CCC1c2ccccc2-c2ccccc21 | 1.91 nM |  |  |
| CN(CCC(=O)N1CCN(c2ccc([N+](=O)[O-])cc2)CC1)CCC(c1ccccc1)c1ccccc1 | 13.8 nM | 8320 nM |  |
| CN(CCC(=O)N1CCN(c2ccc([N+](=O)[O-])cc2)CC1)CCC1c2ccccc2C=Cc2ccccc21 | 11.5 nM | 5130 nM |  |
| CN(CCC(=O)N1CCN(c2ccc([N+](=O)[O-])cc2)CC1)CCC1c2ccccc2-c2ccccc21 | 0.708 nM | 6920 nM | fold change (FC) (Rattus norvegicus): > 1000 |
| CN(CCC(=O)N1CCN(c2ccc(F)cc2)CC1)CCC1c2ccccc2-c2ccccc21 | 1.95 nM |  |  |
